# Shown are actives, neighbours in structure and some others; about 5.8% of the full set was active somewhere.
# GASC1 inh = inhibitors of human demethylase GASC-1 KDM4C; Q9H3R0; GST-KDM4C 2-372, H3K9me3 peptide, LANCE TR-FRET; inhibition, % at 12.5 µM; 96,000 tested, 0.15% active;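 active means mean replicate inhibition above about 25%, with at least 55% of replicates also reaching it, limit read from the data, passing the limit was not always enough; inconclusive means only one of those two conditions met; inactive means neither condition met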
#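 System: N-terminal GST-fused human GASC-1 (KDM4C) fragment, residues 2-372 / Amount: 10 nM GST-KDM4C in enzyme reaction / Also added: H3K9me3 peptide with Fe(II)/2OG / Times: 30 min demethylation and 1 h detection at room temperature / Signal: LANCE TR-FRET / Read-out basis: Fall in 671/618 emission ratio as inhibition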
# Tcruzi prolif = blocks T. cruzi growth in NIH3T3 culture; T. cruzi beta-gal in NIH3T3, GalScreen luminescence, 90 h; inhibition, % at 8.34 µM; AID 624255; 77,000 tested, 5.9% active;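 active means mean inhibition above about 93%, with at least 55% of replicates each passing it, limit read from the data, passing the limit was not always enough; inconclusive means only one of those two conditions holds; inactive means neither condition holds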
# IDH1 mut inh = IDH1 R132H (human) inhibition | O75874 | IDH1 R132H reductase, diaphorase/resazurin fluorescence, 60 min | inhibition, % at 10 µM | 70,000 tested, 0.18% active; in the data active means inhibition above about 34%; inconclusive means no clear call, values can overlap the other calls; inactive means below about 11%;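 further: 0% = DMSO and 100% = no enzyme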
# Target sequence (O75874 whole entry R132H): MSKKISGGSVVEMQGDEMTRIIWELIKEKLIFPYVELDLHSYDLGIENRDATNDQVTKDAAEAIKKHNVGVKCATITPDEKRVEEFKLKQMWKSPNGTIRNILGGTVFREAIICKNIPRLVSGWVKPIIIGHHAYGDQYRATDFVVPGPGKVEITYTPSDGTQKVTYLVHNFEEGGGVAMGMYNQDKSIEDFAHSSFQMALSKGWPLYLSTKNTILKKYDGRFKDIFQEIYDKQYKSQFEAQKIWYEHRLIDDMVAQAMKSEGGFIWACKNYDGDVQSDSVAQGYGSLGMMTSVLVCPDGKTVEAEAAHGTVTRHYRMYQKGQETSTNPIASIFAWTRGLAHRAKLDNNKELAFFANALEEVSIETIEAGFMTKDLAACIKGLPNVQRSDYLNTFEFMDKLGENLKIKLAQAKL
# Pf Dd2 inh = blocks growth of Plasmodium falciparum Dd2 parasites; AID 1159554; activity change, % at 10 µM; 94,000 tested, 2.3% active; P. falciparum Dd2 growth, SYBR Green, 72 h; active compounds read low; in the data active means activity change below about -80%; inconclusive means no clear call, values can overlap the other calls
# The depositor's hits bear a star; ? = inconclusive; nt = no result shown; ! = repeats disagree.
SMILES,GASC1 inh,Tcruzi prolif,IDH1 mut inh,Pf Dd2 inh
C/C=C/c1ccc2c(c1)O[C@@H](CN(C)C(=O)c1ccccc1)[C@@H](C)CN([C@@H](C)CO)S2(=O)=O,-1.2,nt,-1.0,-2.9
COc1ccc(S(=O)(=O)N(C)C[C@@H]2Oc3ncc(-c4cc5ccccc5o4)cc3C(=O)N([C@H](C)CO)C[C@@H]2C)cc1,nt,80.7,-0.5,-85.9*
COCC(=O)Nc1ccc2c(c1)[C@H]1C[C@H](CC(=O)NCc3ccc(-c4ccccc4)cc3)O[C@@H](CO)[C@H]1O2,-1.0,47.2,-0.8,5.5
C[C@@H]1CN([C@H](C)CO)C(=O)c2c(c3ccccc3n2C)-c2ccccc2CO[C@H]1CN(C)Cc1ccc(Cl)c(Cl)c1,-18.4,nt,nt,-88.7*
C[C@@H]1CN([C@H](C)CO)C(=O)c2cc(NC(=O)Nc3ccccc3)ccc2O[C@H]1CN(C)Cc1ccc(C(F)(F)F)cc1,1.2,16.5,0.1,-22.1
COc1ccc(OC)c(S(=O)(=O)N(C)CC(=O)N2CCCC2)c1,nt,nt,-0.1,nt
C[C@@H]1CN([C@@H](C)CO)C(=O)c2ccccc2-c2ccccc2CO[C@H]1CN(C)C(=O)Nc1cccc(C(F)(F)F)c1,-0.4,48.8,nt,-87.4*
CC(C)NC(=O)N(C)C[C@@H]1Oc2cc(C#Cc3cccc(F)c3)ccc2S(=O)(=O)N([C@@H](C)CO)C[C@H]1C,-0.1,35.9,3.7,-50.2
COc1ccc(CNC(=O)C[C@H]2C=C[C@@H](NS(=O)(=O)c3cccc(OC)c3)[C@@H](CO)O2)cc1,0.7,nt,nt,-91.5*
C[C@H](CO)N1C[C@H](C)[C@H](CN(C)Cc2ccc(Cl)c(Cl)c2)Oc2c(NC(=O)CCCCCC(=O)Nc3ccccc3N)cccc2C1=O,-0.3,nt,0.5,-88.4*
C[C@@H]1CCCCO[C@H](CN(C)S(=O)(=O)c2ccc(F)cc2)[C@H](C)CN([C@@H](C)CO)C(=O)c2cc(NS(=O)(=O)c3ccc(Cl)cc3)ccc2O1,-0.2,92.5,nt,-16.3
C[C@@H]1CN([C@H](C)CO)C(=O)c2cc(NC(=O)CCCN(C)C)ccc2O[C@@H](C)CCCCO[C@H]1CN(C)S(=O)(=O)c1cn(C)cn1,1.2,-21.4,nt,18.3
O=C(C1CCCC1)N1CCCCN2[C@H](C1)[C@H](c1ccc(-c3cccc(F)c3)cc1)[C@@H]2CO,nt,87.8,nt,22.7
CO[C@@H]1CN(C)C(=O)c2ccc(NC(=O)Nc3c(C)noc3C)cc2OC[C@H](C)N(C)C[C@@H]1C,51.3*,24.5,0.2,16.7
CCCC(=O)Nc1ccc2c(c1)OC[C@@H](C)N(Cc1cc(F)ccc1F)C[C@@H](C)[C@H](OC)CN(C)C2=O,0.9,29.5,0.1,-85.6*
Cc1ccc(S(=O)(=O)N(C)C[C@H]2Oc3ccc(NC(=O)c4ccncc4)cc3C(=O)N([C@@H](C)CO)C[C@@H]2C)cc1,-2.6,12.9,-5.8,-87.8*
COc1cccc(S(=O)(=O)N(C)C[C@H]2Oc3ncc(-c4cccc(C(=O)N(C)C)c4)cc3C(=O)N([C@H](C)CO)C[C@@H]2C)c1,-0.4,14.4,-20.1,-83.7*
Cc1noc(C)c1S(=O)(=O)Nc1ccc2c(c1)C(=O)N([C@@H](C)CO)C[C@@H](C)[C@@H](CN(C)Cc1ccc(Cl)c(Cl)c1)OCCCC[C@@H](C)O2,0.0,94.4,nt,-82.3*
C[C@@H]1CN([C@@H](C)CO)C(=O)Cc2cc(NS(=O)(=O)c3cn(C)cn3)ccc2O[C@H]1CN(C)Cc1ccc(Oc2ccccc2)cc1,0.5,4.8,-3.6,-37.4
CN1[C@@H]2Cn3c(ccc(C4=CCCCC4)c3=O)[C@H]1[C@@H](C(=O)NCCc1ccccc1)[C@@H]2CO,-1.5,12.3,nt,-9.7
CCCN(C)C[C@@H]1OCCCC[C@H](C)Oc2ccc(NS(=O)(=O)c3ccc(C)cc3)cc2C(=O)N([C@@H](C)CO)C[C@H]1C,2.7,61.8,nt,-93.9*
C[C@@H]1CN([C@@H](C)CO)S(=O)(=O)c2ccc(C#CC3CCCC3)cc2O[C@H]1CN(C)Cc1cccnc1,0.6,93.3,nt,-69.2
O=C(C[C@@H]1CC[C@H](NC(=O)c2ccncc2)[C@H](CO)O1)NCc1ccncn1,-2.6,nt,nt,-9.3
CC(C)NC(=O)N(C)C[C@H]1OCCCC[C@@H](C)Oc2ccc(NC(=O)Nc3cccc4ccccc34)cc2C(=O)N([C@@H](C)CO)C[C@H]1C,-0.3,21.9,0.3,nt
Cc1ccc(S(=O)(=O)N(C)C[C@@H]2OCCCC[C@H](C)Oc3ccc(NC(=O)NC4CCCCC4)cc3C(=O)N([C@@H](C)CO)C[C@H]2C)cc1,-1.8,29.1,0.4,-79.8
SMILES,GASC1 inh,Tcruzi prolif,IDH1 mut inh,Pf Dd2 inh
COCC(=O)Nc1ccc2c(c1)OC[C@H](C)N(Cc1ccncc1)C[C@H](C)[C@@H](OC)CN(C)C2=O,0.4,nt,nt,-85.0*
COc1ccc(S(=O)(=O)N(C)C[C@H]2OCCCC[C@H](C)Oc3ccc(NC(=O)Nc4ccc(F)cc4)cc3C(=O)N([C@H](C)CO)C[C@H]2C)cc1,-1.7,44.3,-0.4,-80.6*
COc1ccccc1C#Cc1ccc2c(c1)O[C@H](CN(C)Cc1cncnc1)[C@@H](C)CN([C@H](C)CO)S2(=O)=O,0.5,92.0,nt,-45.0
CCC(=O)N1CCC2(CC1)CN(Cc1cccc(Cl)c1)[C@H](CO)c1c2c2ccc(OC)cc2n1C,-1.1,nt,nt,-89.0*
COc1ccc2c3c(n(C)c2c1)[C@@H](CO)N(Cc1cc(F)ccc1F)CC31CCN(C(=O)C2CC2)CC1,-1.5,nt,nt,-81.1*
CCCC(=O)Nc1ccc2c(c1)OC[C@@H](C)N(Cc1cccc(F)c1)C[C@@H](C)[C@H](OC)CN(C)C2=O,1.6,90.3,-0.5,-87.5*
C[C@@H]1CCCCO[C@@H](CN(C)C(=O)C2CCCCC2)[C@@H](C)CN([C@@H](C)CO)C(=O)c2cc(NC(=O)C3CCCCC3)ccc2O1,17.6,38.0,5.5,-85.5*
COc1ccc(C(=O)Nc2ccc3c(c2)OC[C@@H](C)N(C)C[C@@H](C)[C@H](OC)CN(C)C3=O)cc1,0.7,8.2,-0.3,nt
CCCNC[C@@H]1[C@@H](c2ccc(C3=CCCC3)cc2)[C@@H](CO)N1C(=O)C1CCCC1,-2.2,nt,nt,-91.7*
C[C@H](CO)N1C[C@H](C)[C@@H](CN(C)Cc2ccc(-c3ccccc3)cc2)Oc2ccc(NC(=O)Nc3ccc(C(F)(F)F)cc3)cc2C1=O,-0.6,?,nt,-85.2*
COc1cc(CN2C[C@@H]3N[C@H](C2)C3c2ccc(-c3cncnc3)cc2)cc(OC)c1 (stereo partly drawn),1.0,nt,nt,-11.7
Cc1ccc(S(=O)(=O)N(C)C[C@H]2Oc3c(NC(=O)CCCCCC(=O)Nc4ccccc4N)cccc3C(=O)N([C@H](C)CO)C[C@H]2C)cc1,-0.5,nt,0.4,-89.8*

# Screening data deposited in PubChem by Broad Institute.
